Data published in ChEMBL document CHEMBL1128434, “Gonadotropin-releasing hormone antagonists: novel members of the azaline B family” (1995).
Values belong to the compound of their own block, whether it stands above or below them.

Assays:
Rattus norvegicus [1] = species on record: Rattus norvegicus; assay: Effect in the anti ovulatory assay (AOA) in rats expressed as no. of rats ovulating/No of rats treated at 2.0 mg; 1/10; type: functional
[2] = biological target: T1, Gonadotropin-releasing hormone receptor (Rattus norvegicus) (UniProt P30969); assay: Duration of action, measured using castrated male rat assay to inhibit luteinizing hormone release.; fully active at 24 hr but not at 48 hr; type: functional
T1 sequence (whole entry): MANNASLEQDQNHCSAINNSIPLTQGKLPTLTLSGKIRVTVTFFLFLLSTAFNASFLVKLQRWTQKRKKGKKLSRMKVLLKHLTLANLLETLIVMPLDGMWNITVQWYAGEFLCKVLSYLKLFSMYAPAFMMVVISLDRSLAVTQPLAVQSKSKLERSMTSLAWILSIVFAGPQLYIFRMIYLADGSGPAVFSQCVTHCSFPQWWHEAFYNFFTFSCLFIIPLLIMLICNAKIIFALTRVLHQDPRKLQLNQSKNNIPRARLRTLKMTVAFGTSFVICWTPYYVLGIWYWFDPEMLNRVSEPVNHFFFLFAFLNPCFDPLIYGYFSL

[3] = biological target: T1, Gonadotropin-releasing hormone receptor (Rattus norvegicus); assay: In vitro potency to inhibit GnRH-mediated LH secretion by cultured pituitary cells relative to [Ac-delta-Pro1,DFpa2,DTrp36]GnRH.; type: functional, cell-based; settings: Pituitary gland cell
How it was run: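 Dispersed rat pituitary cells in culture; antagonist inhibition of GnRH-stimulated LH secretion. Potency expressed relative to standard antagonist [Ac-Δ3Pro1,D4FPhe2,DTrp3,6]GnRH taken as 1.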

Rattus norvegicus [4] = species on record: Rattus norvegicus; assay: Effect in the anti ovulatory assay (AOA) in rats expressed as no. of rats ovulating/No of rats treated at 1.0 mg; 2/2; type: functional
Rattus norvegicus [5] = species on record: Rattus norvegicus; assay: Effect in the anti ovulatory assay (AOA) in rats expressed as no. of rats ovulating/No of rats treated at 2.5 mg; 4/8; type: functional
[6] = biological target: T1, Gonadotropin-releasing hormone receptor (Rattus norvegicus); assay: Effect in the anti ovulatory assay (AOA) in rats expressed as no. of rats ovulating/No of rats treated at 2.5 mg; 0/8; type: functional
[7] = biological target: T1, Gonadotropin-releasing hormone receptor (Rattus norvegicus); assay: Duration of action measured using castrated male rat assay to inhibit luteinizing hormone release.; fully active at 72 hr; type: functional
Rattus norvegicus [8] = species on record: Rattus norvegicus; assay: Effect in the anti ovulatory assay (AOA) in rats expressed as no. of rats ovulating/No of rats treated at 1.0 mg; 1/10; type: functional
Rattus norvegicus [9] = species on record: Rattus norvegicus; assay: Effect in the anti ovulatory assay (AOA) in rats expressed as no. of rats ovulating/No of rats treated at 50 mg; 4/7; type: functional
Rattus norvegicus [10] = species on record: Rattus norvegicus; assay: Effect in the anti ovulatory assay (AOA) in rats expressed as no. of rats ovulating/No of rats treated at 10 mg; 2/6; type: functional
Rattus norvegicus [11] = species on record: Rattus norvegicus; assay: Effect in the anti ovulatory assay (AOA) in rats expressed as no. of rats ovulating/No of rats treated at 25 mg; 0/3; type: functional
Rattus norvegicus [12] = species on record: Rattus norvegicus; assay: Effect in the anti ovulatory assay (AOA) in rats expressed as no. of rats ovulating/No of rats treated at 1.0 mg; 9/18; type: functional
Rattus norvegicus [13] = species on record: Rattus norvegicus; assay: Effect in the anti ovulatory assay (AOA) in rats expressed as no. of rats ovulating/No of rats treated at 2.5 mg; 0/6; type: functional
Rattus norvegicus [14] = species on record: Rattus norvegicus; assay: Duration of action measured using castrated male rat assay to inhibit luteinizing hormone release.; fully active at 48 hr but not at 72 hr; type: functional
Rattus norvegicus [15] = species on record: Rattus norvegicus; assay: Effect in the anti ovulatory assay (AOA) in rats expressed as no. of rats ovulating/No of rats treated at 1.0 mg; 8/8; type: functional
Rattus norvegicus [16] = species on record: Rattus norvegicus; assay: Effect in the anti ovulatory assay (AOA) in rats expressed as no. of rats ovulating/No of rats treated at 1.0 mg; 7/14; type: functional

SMILES: CC(=O)N[C@H](Cc1ccc2ccccc2c1)C(=O)N[C@H](Cc1ccc(Cl)cc1)C(=O)N[C@H](Cc1cccnc1)C(=O)N[C@@H](CO)C(=O)N[C@@H](CCCCNc1n[nH]c(N)n1)C(=O)N[C@H](CCCCNc1n[nH]c(N)n1)C(=O)N[C@@H](CC(C)C)C(=O)N[C@@H](CCCCNC(C)C)C(=O)N1CCC[C@H]1C(=O)N[C@H](C)N
No. of rats ovulated (Rattus norvegicus [1]): 1
Duration of action [2]: 24 h
Relative potency [3]: 0.23

SMILES: CC(=O)N[C@H](Cc1ccc2ccccc2c1)C(=O)N[C@H](Cc1ccc(Cl)cc1)C(=O)N[C@H](Cc1cccnc1)C(=O)N[C@@H](CO)C(=O)N[C@@H](Cc1ccc(NC(=O)C2CCC(=O)N2)cc1)C(=O)N[C@H](Cc1ccc(NC(=O)C2CCC(=O)N2)cc1)C(=O)N[C@@H](CC(C)C)C(=O)N[C@@H](CCCCNC(C)C)C(=O)N1CCC[C@H]1C(=O)N[C@H](C)N (some centres not stated)
No. of rats ovulated (Rattus norvegicus [4]): 2
No. of rats ovulated (Rattus norvegicus [5]): 4

SMILES: CC(=O)N[C@H](Cc1ccc2ccccc2c1)C(=O)N[C@H](Cc1ccc(Cl)cc1)C(=O)N[C@H](Cc1cccnc1)C(=O)N[C@@H](CO)C(=O)N[C@@H](Cc1ccc(Nc2n[nH]c(N)n2)cc1)C(=O)N[C@H](Cc1ccc(Nc2n[nH]c(N)n2)cc1)C(=O)N[C@@H](CC(C)C)C(=O)N[C@@H](Cc1ccc(NC(C)C)cc1)C(=O)N1CCC[C@H]1C(=O)N[C@H](C)N
No. of rats ovulated (Rattus norvegicus [9]): 4

SMILES: CC(=O)Nc1ccc(C[C@H](NC(=O)[C@H](CO)NC(=O)[C@@H](Cc2cccnc2)NC(=O)[C@@H](Cc2ccc(Cl)cc2)NC(=O)[C@H](Cc2ccc3ccccc3c2)NC(C)=O)C(=O)N[C@H](Cc2ccc(NC(C)=O)cc2)C(=O)N[C@@H](CC(C)C)C(=O)N[C@@H](CCCCNC(C)C)C(=O)N2CCC[C@H]2C(=O)N[C@H](C)N)cc1
No. of rats ovulated (Rattus norvegicus [10]): 2
No. of rats ovulated (Rattus norvegicus [11]): 0

Continued, in another order:

No. of rats ovulated [6]: 0
Duration of action [7]: 72 h
SMILES: CCC(=O)Nc1ccc(C[C@H](NC(=O)[C@H](CO)NC(=O)[C@@H](Cc2cccnc2)NC(=O)[C@@H](Cc2ccc(Cl)cc2)NC(=O)[C@@H](Cc2ccc3ccccc3c2)NC(C)=O)C(=O)N[C@H](Cc2ccc(NC(=O)CC)cc2)C(=O)N[C@@H](CC(C)C)C(=O)N[C@@H](CCCCNC(C)C)C(=O)N2CCC[C@H]2C(=O)N[C@H](C)N)cc1
No. of rats ovulated (Rattus norvegicus [8]): 4

Duration of action [7]: 72 h
Relative potency [3]: 0.52
SMILES: CC(=O)N[C@H](Cc1ccc2ccccc2c1)C(=O)N[C@H](Cc1ccc(Cl)cc1)C(=O)N[C@H](Cc1cccnc1)C(=O)N[C@@H](CO)C(=O)N[C@@H](Cc1ccc(NC(=O)CCNc2n[nH]c(N)n2)cc1)C(=O)N[C@H](Cc1ccc(NC(=O)CCNc2n[nH]c(N)n2)cc1)C(=O)N[C@@H](CC(C)C)C(=O)N[C@@H](CCCCNC(C)C)C(=O)N1CCC[C@H]1C(=O)N[C@H](C)N
No. of rats ovulated (Rattus norvegicus [12]): 9
No. of rats ovulated (Rattus norvegicus [13]): 0

No. of rats ovulated [6]: 0
SMILES: CC(=O)Nc1ccc(C[C@H](NC(=O)[C@H](CO)NC(=O)[C@@H](Cc2cccnc2)NC(=O)[C@@H](Cc2ccc(Cl)cc2)NC(=O)[C@@H](Cc2ccc3ccccc3c2)NC(C)=O)C(=O)N[C@H](Cc2ccc(NC(C)=O)cc2)C(=O)N[C@@H](CC(C)C)C(=O)N[C@@H](CCCCNC(C)C)C(=O)N2CCC[C@H]2C(=O)N[C@@H](C)N)cc1
Duration of action (Rattus norvegicus [14]): 48 h
No. of rats ovulated (Rattus norvegicus [15]): 8

No. of rats ovulated [6]: 0
Duration of action [7]: 72 h
Relative potency [3]: 0.82
SMILES: CC(=O)Nc1ccc(C[C@@H](NC(=O)[C@H](Cc2ccc(Nc3n[nH]c(N)n3)cc2)NC(=O)[C@H](CO)NC(=O)[C@@H](Cc2cccnc2)NC(=O)[C@@H](Cc2ccc(Cl)cc2)NC(=O)[C@@H](Cc2ccc3ccccc3c2)NC(C)=O)C(=O)N[C@@H](CC(C)C)C(=O)N[C@@H](CCCCNC(C)C)C(=O)N2CCC[C@H]2C(=O)N[C@H](C)N)cc1
No. of rats ovulated (Rattus norvegicus [16]): 7
